# Measured values: ChEMBL document CHEMBL4406880, “Design, synthesis, and bioactivity of dihydropyrimidine derivatives as kinesin spindle protein inhibitors” (Bioorg Med Chem, 2019)
# What was measured:
# Type in all cases: functional
# UO-31 = test: Growth inhibition of human UO31 cells assessed as cell viability at 0.001 uM incubated for 48 hrs by sulforhodamine B assay relative to control; settings: UO-31, 48 h, read-out: Activity
# NCI-H226 [1] = test: Growth inhibition of human NCI-H226 cells incubated for 48 hrs by sulforhodamine B assay; settings: NCI-H226, 48 h
# Method in brief: (§1)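 NCI-60 five-dose SRB assay in RPMI 1640 with 5% FBS, 37 °C, 5% CO2. Compound given at five tenfold dilutions, 0.01–100 µM, for 48 h. Adherent cells fixed with TCA, suspension cells with 16% final TCA. Bound SRB read at 515 nm and growth calculated against time-zero and untreated controls. GI50 taken from dose–response curves as the concentration giving a 50% decrease in net cell growth.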
# TK-10 = test: Growth inhibition of human TK10 cells incubated for 48 hrs by sulforhodamine B assay; settings: TK-10, 48 h
# Method in brief: (§2)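 NCI-60 five-dose SRB assay. Cells were exposed for 48 h to tenfold dilutions of 0.01, 0.1, 1, 10 and 100 µM, in RPMI 1640 with 5% FBS. Plates fixed with TCA at the time of drug addition served as the time-zero reference. GI50 is the concentration giving a 50% reduction in net growth. TGI is total growth inhibition. LC50 is a net 50% loss of the initial cells.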
# Hs-578T [2] = test: Growth inhibition of human Hs 578T cells assessed as cell viability at 1 uM incubated for 48 hrs by sulforhodamine B assay; settings: read-out: Activity
# 786-0 = test: Growth inhibition of human 786-0 cells assessed as cell viability at 0.1 uM incubated for 48 hrs by sulforhodamine B assay; settings: 786-0, 48 h, read-out: Activity
# Method in brief: (§3)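 NCI-60 five-dose mode: five tenfold dilutions (0.01, 0.1, 1, 10, 100 µM) are applied for 48 h to cells in RPMI 1640 with 5% FBS at 37 °C. Endpoint is TCA fixation with sulforhodamine B read at 515 nm. % growth comes from the 0 h and control absorbances. GI50 is the concentration giving a 50% reduction in net cell growth.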
# OVCAR-3 = test: Growth inhibition of human OVCAR3 cells assessed as cell viability at 0.1 uM incubated for 48 hrs by sulforhodamine B assay; settings: OVCAR-3, 48 h, read-out: Activity
# NCI/ADR-RES = test: Growth inhibition of human NCI/ADR-RES cells assessed as cell viability at 0.1 uM incubated for 48 hrs by sulforhodamine B assay; settings: read-out: Activity
# NCI-H226 [3] = test: Growth inhibition of human NCI-H226 cells assessed as cell viability at 1 uM incubated for 48 hrs by sulforhodamine B assay; settings: NCI-H226, 48 h, read-out: Activity
# OVCAR-4 [4] = test: Growth inhibition of human OVCAR4 cells assessed as cell viability at 100 uM incubated for 48 hrs by sulforhodamine B assay; settings: OVCAR-4, 48 h, read-out: Activity
# NCI-H522 = test: Growth inhibition of human NCI-H522 cells assessed as cell viability at 100 uM incubated for 48 hrs by sulforhodamine B assay; settings: NCI-H522, 48 h, read-out: Activity
# OVCAR-5 = test: Growth inhibition of human OVCAR5 cells assessed as cell viability at 1 uM incubated for 48 hrs by sulforhodamine B assay; settings: OVCAR-5, 48 h, read-out: Activity
# SNB-75 [5] = test: Induction of apoptosis in human SNB75 cells assessed as late apoptotic cells at 2 uM incubated for 24 hrs by annexin V FITC and propidium iodide based flow cytometry (reference value: 0.59 %)
# KM12 = test: Growth inhibition of human KM12 cells incubated for 48 hrs by sulforhodamine B assay; settings: KM12, 48 h; method in brief: as §1
# A549 [6] = test: Growth inhibition of human A549/ATCC cells assessed as cell viability at 0.1 uM incubated for 48 hrs by sulforhodamine B assay; settings: A549, 48 h, read-out: Activity; method in brief: as §3
# A549 [7] = test: Growth inhibition of human A549/ATCC cells incubated for 48 hrs by sulforhodamine B assay; settings: A549, 48 h; method in brief: as §3
# HOP-62 = test: Growth inhibition of human HOP62 cells assessed as cell viability at 0.001 uM incubated for 48 hrs by sulforhodamine B assay relative to control; settings: HOP-62, 48 h, read-out: Activity
# HOP-92 = test: Growth inhibition of human HOP92 cells assessed as cell viability at 0.1 uM incubated for 48 hrs by sulforhodamine B assay; settings: HOP-92, 48 h, read-out: Activity
# SK-MEL-28 = test: Growth inhibition of human SK-MEL-28 cells assessed as cell viability at 0.1 uM incubated for 48 hrs by sulforhodamine B assay; settings: SK-MEL-28, 48 h, read-out: Activity
# HCC 2998 = test: Growth inhibition of human HCC2998 cells incubated for 48 hrs by sulforhodamine B assay; settings: HCC 2998, 48 h; method in brief: as §3
# Hs-578T [8] = test: Growth inhibition of human Hs 578T cells assessed as cell viability at 100 uM incubated for 48 hrs by sulforhodamine B assay; settings: read-out: Activity
# SK-MEL-5 = test: Growth inhibition of human SK-MEL-5 cells assessed as cell viability at 100 uM incubated for 48 hrs by sulforhodamine B assay; settings: SK-MEL-5, 48 h, read-out: Activity
# OVCAR-4 [9] = test: Growth inhibition of human OVCAR4 cells assessed as cell viability at 0.1 uM incubated for 48 hrs by sulforhodamine B assay; settings: OVCAR-4, 48 h, read-out: Activity
# SNB-75 [10] = test: Growth inhibition of human SNB75 cells incubated for 48 hrs by sulforhodamine B assay; settings: SNB-75, 48 h; method in brief: as §2
# SR = test: Growth inhibition of human SR cells assessed as cell viability at 0.1 uM incubated for 48 hrs by sulforhodamine B assay; settings: read-out: Activity
# U-251 = test: Growth inhibition of human U251 cells assessed as cell viability at 100 uM incubated for 48 hrs by sulforhodamine B assay; settings: U-251, 48 h, read-out: Activity
# [11] = read-out: LC50 (the source's name)
# [12] = read-out: pLC50 (the source's name) (converted)
smiles,measurement,setting,value
CC1=C(C(=O)OCc2ccccc2)C(c2ccc3c(c2)OCO3)n2c(nc3ccccc32)N1 (racemic),viability at 0.001 µM,UO-31,86%
same,GI50,NCI-H226 [1]; read-out: GI50,> 100 µM
same,LC50 (concentration killing 50% of starting cells),NCI-H226 [1]; read-out: LC50,> 100 µM
same,TGI,NCI-H226 [1]; read-out: TGI,> 100 µM
same,GI50,NCI-H226 [1]; read-out: pGI50 (converted),> 100 µM
same,LC50 (concentration killing 50% of starting cells),NCI-H226 [1]; read-out: pLC50 (converted),> 100 µM
same,TGI,NCI-H226 [1]; read-out: pTGI,> 100 µM
same,GI50,TK-10; read-out: GI50,> 100 µM
same,CC50,TK-10; [11],> 100 µM
same,TGI,TK-10; read-out: TGI,> 100 µM
same,GI50,TK-10; read-out: pGI50 (converted),> 100 µM
same,CC50,TK-10; [12],> 100 µM
same,TGI,TK-10; read-out: pTGI,> 100 µM
same,viability at 1 µM,Hs-578T [2],5%
same,viability at 0.1 µM,786-0,97%
same,viability at 0.1 µM,OVCAR-3,85%
same,viability at 0.1 µM,NCI/ADR-RES,86%
same,viability at 1 µM,NCI-H226 [3],66%
same,viability at 100 µM,OVCAR-4 [4],19%
same,viability at 100 µM,NCI-H522,-8%
same,viability at 1 µM,OVCAR-5,52%
same,Activity,SNB-75 [5],15.12%
same,GI50,KM12; read-out: GI50,0.34 µM
same,LC50,KM12; read-out: LC50,> 100 µM
same,TGI,KM12; read-out: TGI,> 100 µM
same,GI50,KM12; read-out: pGI50 (converted),0.339 µM
same,LC50,KM12; read-out: pLC50 (converted),> 100 µM
same,TGI,KM12; read-out: pTGI,> 100 µM
same,viability at 0.1 µM,A549 [6],99%
same,GI50,A549 [7]; read-out: GI50,0.68 µM
same,CC50,A549 [7]; [11],> 100 µM
same,TGI,A549 [7]; read-out: TGI,> 100 µM
same,GI50,A549 [7]; read-out: pGI50 (converted),0.676 µM
same,CC50,A549 [7]; [12],> 100 µM
same,TGI,A549 [7]; read-out: pTGI,> 100 µM
same,viability at 0.001 µM,HOP-62,91%
same,viability at 0.1 µM,HOP-92,70%
same,viability at 0.1 µM,SK-MEL-28,93%
same,GI50,HCC 2998; read-out: GI50,11 µM
same,LC50,HCC 2998; read-out: LC50,> 100 µM
same,TGI,HCC 2998; read-out: TGI,> 100 µM
same,GI50,HCC 2998; read-out: pGI50 (converted),11 µM
same,LC50,HCC 2998; read-out: pLC50 (converted),> 100 µM
same,TGI,HCC 2998; read-out: pTGI,> 100 µM
same,viability at 100 µM,Hs-578T [8],-24%
same,viability at 100 µM,SK-MEL-5,35%
same,viability at 0.1 µM,OVCAR-4 [9],90%
same,GI50,SNB-75 [10]; read-out: GI50,0.22 µM
same,LC50 (concentration giving 50% net loss of initial cells),SNB-75 [10]; read-out: LC50,> 100 µM
same,TGI,SNB-75 [10]; read-out: TGI,0.8 µM
same,GI50,SNB-75 [10]; read-out: pGI50 (converted),0.214 µM
same,LC50 (concentration giving 50% net loss of initial cells),SNB-75 [10]; read-out: pLC50 (converted),> 100 µM
same,TGI,SNB-75 [10]; read-out: pTGI (converted),0.794 µM
same,viability at 0.1 µM,SR,75%
same,viability at 100 µM,U-251,3%
